Laboratory results from publication PMC6469399 (Chemistry (Weinheim an der Bergstrasse, Germany), 2019).

Columns and labels:
F508del-CFTR [1] = target: T1, F508del-CFTR (Homo sapiens, UniProt P13569, DEL508-508); assay: TECC; assay type: cell-based; conditions: F508del CFBE41o- cells; % activity of the 3 μM VX-809 response
Outline: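 F508del CFBE41o- monolayers were pre-incubated 24 h with a range of test-compound concentrations, with DMSO as vehicle and 3 μM VX-809 as positive control in every experiment. Equivalent current (ΔIeq) was recorded as AUC after forskolin (10 μM) + VX-770 (1 μM) stimulation, then CFTRinh-172 (20 μM) inhibition. Response is expressed as % of VX-809 response; n = 3–5; two-way ANOVA with Tukey test versus vehicle.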

G551D-CFTR [2] = target: T2, G551D-CFTR (Homo sapiens, UniProt P13569, G551D); assay: Ussing chamber potentiation assay, G551D CFBE41o- monolayers; assay type: cell-based
F508del-CFTR [3] = target: T1, F508del-CFTR; assay type: cell-based
G551D-CFTR [4] = target: T2, G551D-CFTR; assay: Ussing chamber potentiation assay, Fischer Rat Thyroid; assay type: cell-based
[5] = Metabolic stability in human hepatic microsomes; assay type: in vitro ADME
WT-CFTR [6] = target: T3, WT-CFTR (Homo sapiens, UniProt P13569); assay: Ussing chamber potentiation assay, WT CFBE41o- monolayers; assay type: cell-based
WT-CFTR [7] = target: T3, WT-CFTR; assay: Patch clamp analysis, macroscopic currents in excised inside-out patch; assay type: biochemical

SMILES | Maximal Response (F508del-CFTR [1]) | EC50 (G551D-CFTR [2]) | Maximal Response G551D CFBE (G551D-CFTR [2]; G551D CFBE41o-, % activity of the VX-770 response, Inactive = no statistically significant response above DMSO vehicle) | EC50 (F508del-CFTR [3]) | EC50 (G551D-CFTR [4]) | Maximal Response G551D FRT (G551D-CFTR [4]; G551D FRT cells, % activity of the VX-770 response, Inactive = no statistically significant response above DMSO vehicle) | CLHEP, predicted hepatic clearance, human ([5]; calculated from CLINT, human) | CLINT, intrinsic clearance in human hepatic microsomes ([5]; human hepatic microsomes) | EC50 (WT-CFTR [6]) | Maximal Response WT CFBE (WT-CFTR [6]; WT CFBE41o-, % activity of the VX-770 response, Inactive = no statistically significant response above DMSO vehicle) | EC50 (WT-CFTR [7]) | increase of current at lowest dose tested (WT-CFTR [7]; WT-CFTR patch clamp, 0.2 nM)
COc1ccc(C2(C(=O)Nc3ccc(C)c(-c4cccc(C(=O)O)c4)n3)CC2)cc1 [compound 33] | 49.9% | – | – | – | – | – | – | – | – | – | – | –
CC(C)(C)c1cc(C(C)(C)C)c(NC(=O)c2c[nH]c3ccccc3c2=O)cc1O [VX-770, Ivacaftor] | – | 0.0777 ± 0.0272 µM | 100.0% | 1.89 ± 1.39 µM | 0.428 ± 0.167 µM | 100.0% | 14.4 mL min^−1 kg ^−1 | 45.6 mL min^−1 kg ^−1 | 0.0365 ± 0.0213 µM | 100.0% | 0.0013 ± 0.0003 µM | ~ 12%
